According to ChEMBL document CHEMBL1123129, “Hypolipidemic activity of indan-1,3-dione derivatives in rodents” (J Med Chem, 1985):
Several values for one entry are separate records, joined by “and”; a condition that tells them apart may be missing. Equal values may be shown once.

Experiments:
[1] = target: T1, 3-hydroxy-3-methylglutaryl-coenzyme A reductase (Mus musculus) (UniProt Q01237); assay: In Vitro evaluation for the CF1 liver enzyme activity on HMG CoA reductase at concentration 200 uM
T1 sequence (whole entry): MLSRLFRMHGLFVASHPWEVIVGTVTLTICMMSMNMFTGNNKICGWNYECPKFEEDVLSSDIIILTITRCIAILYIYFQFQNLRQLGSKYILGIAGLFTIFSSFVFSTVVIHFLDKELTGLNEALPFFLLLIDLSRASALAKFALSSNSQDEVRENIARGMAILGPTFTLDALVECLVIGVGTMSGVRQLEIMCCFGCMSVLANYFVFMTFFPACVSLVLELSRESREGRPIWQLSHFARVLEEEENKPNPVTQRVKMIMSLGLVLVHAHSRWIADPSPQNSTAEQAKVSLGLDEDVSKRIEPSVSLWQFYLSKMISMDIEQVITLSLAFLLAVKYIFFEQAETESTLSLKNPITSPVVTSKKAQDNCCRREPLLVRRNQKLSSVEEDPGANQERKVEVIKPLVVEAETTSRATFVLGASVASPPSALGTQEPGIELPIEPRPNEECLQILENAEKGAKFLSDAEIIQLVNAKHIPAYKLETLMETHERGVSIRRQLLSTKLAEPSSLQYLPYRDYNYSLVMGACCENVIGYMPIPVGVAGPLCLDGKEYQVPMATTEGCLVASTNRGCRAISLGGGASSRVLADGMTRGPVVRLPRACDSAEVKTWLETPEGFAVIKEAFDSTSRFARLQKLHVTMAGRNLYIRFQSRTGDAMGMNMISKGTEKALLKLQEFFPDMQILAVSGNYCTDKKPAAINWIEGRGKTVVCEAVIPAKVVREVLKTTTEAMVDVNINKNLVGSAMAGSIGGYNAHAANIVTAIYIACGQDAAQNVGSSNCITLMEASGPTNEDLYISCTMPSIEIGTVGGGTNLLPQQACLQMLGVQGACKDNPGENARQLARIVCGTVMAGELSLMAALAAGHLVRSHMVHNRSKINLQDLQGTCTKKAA
In short: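 Liver was taken from CF1 male mice and made into 10% homogenates, which were incubated with test compound at 50, 100 or 200 µM. Each enzyme was assayed by its literature method, and protein was measured by Lowry. N = 6. Activity is expressed as % of untreated control ± SD.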

Mus musculus [2] = assay: In Vivo effect for the hypolipidemic activity on Hepatic lipoprotein lipase in CF1 mice after 16 days administered orally at a dose of 10 mg/kg; assay type: functional; details: route oral
In short: (§1)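 CF1 male mice are dosed orally at 10–60 mg/kg per day for 16 days, with 1% CMC as the control vehicle. Liver is homogenized at 10% in 0.25 M sucrose + 0.001 M EDTA, pH 7.2. Enzymes are assayed by literature methods, with Lowry protein. Activity is given as % of control (X ± SD, N = 6), with p from Student's t test.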

Rattus norvegicus [3] = assay: Compound was evaluated for the hypolipidemic activity at 20 mg/kg per day orally for 14 days on cholesterol content in rat liver; assay type: functional; details: route oral
In short: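 Male Sprague–Dawley rats were dosed orally for 14 days. Liver, small intestine and a 24-h fecal collection were lipid-extracted. Extracts were assayed for cholesterol (modified Liebermann–Burchard), triglyceride (enzymatic kit), neutral lipids, phospholipids and protein. Values are % of 1% CMC vehicle control, mean ± SD, N = 6.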

[4] = target: T1, 3-hydroxy-3-methylglutaryl-coenzyme A reductase (Mus musculus); assay: In Vivo effect for the hypolipidemic activity on HMG-CoA reductase in CF1 mice after 16 days of oral administration at a dose of 10 mg/kg; assay type: organism-based; design: dose 10 mg/kg; in short: as §1
[5] = target: T1, 3-hydroxy-3-methylglutaryl-coenzyme A reductase (Mus musculus); assay: In Vivo effect for the hypolipidemic activity on HMG-CoA reductase in CF1 mice after 16 days of oral administration at a dose of 40 mg/kg; assay type: organism-based; design: dose 40 mg/kg; in short: as §1
Rattus norvegicus [6] = assay: Compound was evaluated for the hypolipidemic activity at 20 mg/kg per day orally for 14 days on cholesterol content in rat lipoprotein chylomicron; assay type: functional; details: route oral
In short: (§2)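 Male Sprague–Dawley rats (~300 g) were dosed orally each day. Blood was drawn from the abdominal vein. Lipoprotein fractions (chylomicron, VLDL, LDL, HDL) were separated by the Hatch–Lees and Havel methods. Each fraction was assayed for cholesterol, triglyceride (enzymatic kit), neutral lipids, phospholipids and Lowry protein. Values are % of 1% CMC vehicle control, N = 6.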

[7] = target: T2, ATP-citrate synthase (Mus musculus) (UniProt Q91V92); assay: In Vivo effect for the hypolipidemic activity on ATP-Citrate Lyase in CF1 mice after 16 days of oral administration at a dose of 10 mg/kg; assay type: organism-based; design: dose 10 mg/kg; in short: as §1
T2 sequence (whole entry): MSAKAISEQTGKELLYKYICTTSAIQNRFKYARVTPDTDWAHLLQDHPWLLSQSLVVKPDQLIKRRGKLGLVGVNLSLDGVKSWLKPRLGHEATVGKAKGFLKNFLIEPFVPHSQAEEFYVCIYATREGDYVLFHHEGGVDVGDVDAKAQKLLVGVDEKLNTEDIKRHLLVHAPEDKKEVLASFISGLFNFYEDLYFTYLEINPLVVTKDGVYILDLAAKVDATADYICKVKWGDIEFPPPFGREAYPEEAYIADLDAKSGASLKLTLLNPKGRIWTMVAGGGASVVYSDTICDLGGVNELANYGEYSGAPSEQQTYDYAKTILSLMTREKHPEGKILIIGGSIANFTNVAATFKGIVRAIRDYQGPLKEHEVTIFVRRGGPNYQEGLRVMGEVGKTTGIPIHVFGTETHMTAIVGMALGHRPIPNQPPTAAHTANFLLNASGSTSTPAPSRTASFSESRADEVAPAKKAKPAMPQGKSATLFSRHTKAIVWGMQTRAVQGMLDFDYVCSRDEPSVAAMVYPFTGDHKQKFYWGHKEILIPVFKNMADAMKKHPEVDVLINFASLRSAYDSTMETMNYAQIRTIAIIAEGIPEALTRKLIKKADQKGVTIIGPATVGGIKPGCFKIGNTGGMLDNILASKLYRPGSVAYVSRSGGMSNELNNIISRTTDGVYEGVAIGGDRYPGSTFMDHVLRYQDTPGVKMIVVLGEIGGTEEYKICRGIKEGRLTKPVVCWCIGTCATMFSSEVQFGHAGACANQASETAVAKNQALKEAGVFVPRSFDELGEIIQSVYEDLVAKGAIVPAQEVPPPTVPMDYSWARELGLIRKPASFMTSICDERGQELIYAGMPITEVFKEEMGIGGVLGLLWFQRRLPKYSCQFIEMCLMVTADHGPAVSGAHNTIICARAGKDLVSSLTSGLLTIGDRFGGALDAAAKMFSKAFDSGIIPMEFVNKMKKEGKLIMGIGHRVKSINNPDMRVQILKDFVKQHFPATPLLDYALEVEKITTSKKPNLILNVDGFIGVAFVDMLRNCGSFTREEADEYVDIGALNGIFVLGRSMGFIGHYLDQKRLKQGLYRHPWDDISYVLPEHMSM

Rattus norvegicus [8] = assay: Compound was evaluated for the hypolipidemic activity at 20 mg/kg per day orally for 14 days against neutral lipids in rat lipoprotein chylomicron; assay type: functional; details: route oral; in short: as §2
Mus musculus [9] = assay: In Vivo effect for the hypolipidemic activity on phosphatidate phosphohydrolase in CF1 mice after 16 days administered orally at a dose of 60 mg/kg; assay type: organism-based; design: dose 60 mg/kg; in short: as §1

Question: Which results are given for `COc1ccc(C2C(=O)c3ccccc3C2=O)cc1` [ANISINDIONE]?
Answer: Control [1]: 105%; Control (Mus musculus [2]): 83%; Control (Rattus norvegicus [3]): 69% and 84%; Control [4]: 116%; Control [5]: 114%; Control (Rattus norvegicus [6]): 96%; Control [7]: 70%; Control (Rattus norvegicus [8]): 99%; Control (Mus musculus [9]): 100%
